Legend:
Type in all cases: cell-based
Conditions in all cases: Ca2+ assay
[1] = biological target: human TRPA1 (Homo sapiens, UniProt O75762); test: Calcium influx assay in HEK-293F cells transiently expressing human TRPA1
[2] = biological target: rat TRPA1 (Rattus norvegicus, UniProt Q6RI86); test: Calcium influx assay, rat TRPA1
Method in brief: (§1)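 TRPA1 orthologue cDNAs in pcDNA3.1 Hygro, transiently transfected, each construct tested in at least 2 independent transfections. Fluorescence Ca2+ influx (RFU) read in Hanks balanced salt solution with 1.26 mM Ca2+ and 1.0 mM Mg2+.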

[3] = biological target: dog TRPA1 (Canis lupus familiaris, UniProt A0A8I3Q1Q7); test: Calcium influx assay, dog TRPA1
Method in brief: as §1

[4] = biological target: guinea pig TRPA1 (Cavia porcellus, UniProt H0VJD1); test: Calcium influx assay, guinea pig TRPA1
Method in brief: as §1

[5] = test system: chicken TRPA1; test: Calcium influx assay, chicken TRPA1
Method in brief: as §1

Chain of human TRPA1 (O75762 whole entry): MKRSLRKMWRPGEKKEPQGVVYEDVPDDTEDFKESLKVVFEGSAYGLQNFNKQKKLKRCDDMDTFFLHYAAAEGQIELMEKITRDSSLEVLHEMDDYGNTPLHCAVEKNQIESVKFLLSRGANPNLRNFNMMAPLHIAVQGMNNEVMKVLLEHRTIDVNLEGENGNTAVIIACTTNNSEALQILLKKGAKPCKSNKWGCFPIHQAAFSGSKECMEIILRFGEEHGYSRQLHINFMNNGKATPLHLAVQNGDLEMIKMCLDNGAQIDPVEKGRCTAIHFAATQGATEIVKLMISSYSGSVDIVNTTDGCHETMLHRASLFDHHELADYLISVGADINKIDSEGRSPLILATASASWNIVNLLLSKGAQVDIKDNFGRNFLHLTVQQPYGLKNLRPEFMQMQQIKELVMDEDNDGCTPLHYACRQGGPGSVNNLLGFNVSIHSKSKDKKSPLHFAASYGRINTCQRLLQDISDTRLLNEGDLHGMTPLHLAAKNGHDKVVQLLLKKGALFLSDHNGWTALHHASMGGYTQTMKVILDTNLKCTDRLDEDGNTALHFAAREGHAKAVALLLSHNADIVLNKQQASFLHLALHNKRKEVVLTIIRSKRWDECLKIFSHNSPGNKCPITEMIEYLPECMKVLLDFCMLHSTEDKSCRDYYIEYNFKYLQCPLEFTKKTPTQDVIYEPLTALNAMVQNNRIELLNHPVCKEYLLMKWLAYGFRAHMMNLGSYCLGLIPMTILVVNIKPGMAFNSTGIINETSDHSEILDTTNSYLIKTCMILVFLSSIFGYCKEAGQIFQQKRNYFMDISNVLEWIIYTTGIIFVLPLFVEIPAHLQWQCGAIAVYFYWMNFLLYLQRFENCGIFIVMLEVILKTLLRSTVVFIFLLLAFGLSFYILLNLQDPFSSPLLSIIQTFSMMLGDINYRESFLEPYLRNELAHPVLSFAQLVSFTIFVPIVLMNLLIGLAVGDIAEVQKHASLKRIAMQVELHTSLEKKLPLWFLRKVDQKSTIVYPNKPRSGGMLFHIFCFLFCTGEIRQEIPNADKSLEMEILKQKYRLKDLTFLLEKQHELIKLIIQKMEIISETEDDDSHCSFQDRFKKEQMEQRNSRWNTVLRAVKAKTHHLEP
Chain of dog TRPA1 (A0A8I3Q1Q7 1-1118): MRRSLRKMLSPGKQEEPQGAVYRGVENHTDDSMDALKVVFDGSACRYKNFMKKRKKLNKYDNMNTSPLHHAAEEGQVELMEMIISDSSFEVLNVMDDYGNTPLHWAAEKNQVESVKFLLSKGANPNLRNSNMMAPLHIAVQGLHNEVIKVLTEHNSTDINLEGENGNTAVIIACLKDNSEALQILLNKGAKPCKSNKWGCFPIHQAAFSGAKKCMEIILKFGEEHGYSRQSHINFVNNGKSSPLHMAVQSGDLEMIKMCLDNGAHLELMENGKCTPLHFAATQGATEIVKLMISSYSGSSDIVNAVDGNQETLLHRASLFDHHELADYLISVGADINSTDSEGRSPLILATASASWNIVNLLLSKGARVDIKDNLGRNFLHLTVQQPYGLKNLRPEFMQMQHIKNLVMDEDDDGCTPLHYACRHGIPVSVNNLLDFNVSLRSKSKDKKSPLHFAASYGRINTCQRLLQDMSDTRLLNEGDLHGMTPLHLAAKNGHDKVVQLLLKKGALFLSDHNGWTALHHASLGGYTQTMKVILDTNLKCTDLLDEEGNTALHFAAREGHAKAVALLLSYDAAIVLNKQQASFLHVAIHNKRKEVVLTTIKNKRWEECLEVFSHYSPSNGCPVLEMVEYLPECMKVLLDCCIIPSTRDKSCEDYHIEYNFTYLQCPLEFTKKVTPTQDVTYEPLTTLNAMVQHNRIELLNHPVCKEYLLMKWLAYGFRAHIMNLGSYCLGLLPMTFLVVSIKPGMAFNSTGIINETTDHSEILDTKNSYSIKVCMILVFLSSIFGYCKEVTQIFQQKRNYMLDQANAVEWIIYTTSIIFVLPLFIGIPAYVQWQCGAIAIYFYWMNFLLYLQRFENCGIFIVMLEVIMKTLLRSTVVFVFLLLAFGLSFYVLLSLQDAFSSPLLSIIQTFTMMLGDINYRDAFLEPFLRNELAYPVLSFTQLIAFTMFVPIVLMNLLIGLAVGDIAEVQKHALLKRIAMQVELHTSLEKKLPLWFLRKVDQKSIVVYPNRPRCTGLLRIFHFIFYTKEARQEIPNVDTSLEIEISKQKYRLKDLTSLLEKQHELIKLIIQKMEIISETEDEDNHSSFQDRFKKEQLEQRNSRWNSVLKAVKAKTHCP
Chain of guinea pig TRPA1 (H0VJD1 1-991): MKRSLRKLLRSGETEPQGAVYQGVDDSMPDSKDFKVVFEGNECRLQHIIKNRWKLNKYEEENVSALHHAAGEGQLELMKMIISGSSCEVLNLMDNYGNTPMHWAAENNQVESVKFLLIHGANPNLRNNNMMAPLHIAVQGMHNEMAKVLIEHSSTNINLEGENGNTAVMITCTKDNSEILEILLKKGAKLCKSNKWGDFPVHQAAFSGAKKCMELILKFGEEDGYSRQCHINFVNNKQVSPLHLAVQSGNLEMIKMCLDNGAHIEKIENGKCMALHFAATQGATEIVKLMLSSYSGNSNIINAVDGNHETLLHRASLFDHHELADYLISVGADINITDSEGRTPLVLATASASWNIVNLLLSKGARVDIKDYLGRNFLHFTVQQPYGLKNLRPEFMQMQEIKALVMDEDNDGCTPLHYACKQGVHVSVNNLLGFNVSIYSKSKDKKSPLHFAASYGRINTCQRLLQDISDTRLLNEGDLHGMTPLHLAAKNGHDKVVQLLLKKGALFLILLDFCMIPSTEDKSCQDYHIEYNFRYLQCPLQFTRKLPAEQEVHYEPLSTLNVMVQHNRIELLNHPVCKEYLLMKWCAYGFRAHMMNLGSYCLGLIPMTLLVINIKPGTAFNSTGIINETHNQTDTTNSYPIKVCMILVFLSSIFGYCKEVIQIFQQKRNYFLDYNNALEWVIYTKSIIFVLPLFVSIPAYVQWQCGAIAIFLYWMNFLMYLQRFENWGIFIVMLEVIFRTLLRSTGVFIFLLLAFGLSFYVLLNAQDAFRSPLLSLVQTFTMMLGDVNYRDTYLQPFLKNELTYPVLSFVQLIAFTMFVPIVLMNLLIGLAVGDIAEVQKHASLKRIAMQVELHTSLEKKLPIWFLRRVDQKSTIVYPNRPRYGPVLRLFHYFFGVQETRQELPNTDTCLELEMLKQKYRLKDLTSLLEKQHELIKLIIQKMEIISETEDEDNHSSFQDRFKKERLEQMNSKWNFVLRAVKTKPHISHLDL
Chain of rat TRPA1 (Q6RI86 whole entry): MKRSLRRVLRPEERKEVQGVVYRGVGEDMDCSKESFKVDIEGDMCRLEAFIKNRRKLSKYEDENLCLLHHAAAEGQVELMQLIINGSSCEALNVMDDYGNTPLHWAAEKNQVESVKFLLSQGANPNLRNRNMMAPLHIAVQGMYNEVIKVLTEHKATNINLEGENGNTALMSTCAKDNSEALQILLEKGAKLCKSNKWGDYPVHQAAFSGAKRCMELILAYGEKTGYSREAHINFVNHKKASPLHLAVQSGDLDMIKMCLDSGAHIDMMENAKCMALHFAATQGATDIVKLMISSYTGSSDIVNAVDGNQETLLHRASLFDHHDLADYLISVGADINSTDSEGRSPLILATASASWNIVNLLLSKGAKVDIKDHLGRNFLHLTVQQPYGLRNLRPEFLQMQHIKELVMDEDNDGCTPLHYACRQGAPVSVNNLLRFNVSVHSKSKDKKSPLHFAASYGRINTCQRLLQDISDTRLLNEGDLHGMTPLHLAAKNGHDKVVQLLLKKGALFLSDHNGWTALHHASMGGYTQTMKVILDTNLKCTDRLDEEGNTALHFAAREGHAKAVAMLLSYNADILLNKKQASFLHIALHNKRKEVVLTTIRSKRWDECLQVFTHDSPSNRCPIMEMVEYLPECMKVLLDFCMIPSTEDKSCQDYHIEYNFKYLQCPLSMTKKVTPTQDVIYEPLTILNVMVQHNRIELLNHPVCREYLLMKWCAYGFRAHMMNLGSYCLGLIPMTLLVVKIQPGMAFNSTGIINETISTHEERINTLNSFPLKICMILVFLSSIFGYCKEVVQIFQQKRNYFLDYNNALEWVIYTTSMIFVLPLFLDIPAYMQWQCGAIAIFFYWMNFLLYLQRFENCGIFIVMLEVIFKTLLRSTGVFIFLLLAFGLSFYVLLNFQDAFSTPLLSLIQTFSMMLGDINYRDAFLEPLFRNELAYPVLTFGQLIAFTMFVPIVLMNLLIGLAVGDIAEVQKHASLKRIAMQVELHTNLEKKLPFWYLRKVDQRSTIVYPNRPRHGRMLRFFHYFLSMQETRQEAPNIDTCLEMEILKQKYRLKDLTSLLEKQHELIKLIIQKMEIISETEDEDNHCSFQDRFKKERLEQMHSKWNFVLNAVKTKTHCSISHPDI

SMILES: C=CCN=C=S [AITC, allyl isothiocyanate]
- Hill slope ([1]; concentration-response, human TRPA1): 1.4
- activation of human TRPA1 ([1]; species comparison): robust response
- activation of rat TRPA1 [2]: robust response
- activation of dog TRPA1 [3]: robust response
- activation of guinea pig TRPA1 [4]: robust response
- activation of chicken TRPA1 [5]: robust response

Reference: article PMC6926016 (Proceedings of the National Academy of Sciences of the …, 2019)
